# Source: PubChem
# Compounds with a hit are over-represented: about 4.5% of the library has one in this group of screens.
# GPR7 antagonist – human neuropeptides B/W receptor 1 antagonism; inhibition, % at 4.4 µM; AID 1861; GPR7-expressing cells, fluorescence antagonist assay; P48145; 1.1% of 290,000 active; in the data active = inhibition above about 16%, passing the limit was not always enough;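 also: cells stimulated with the agonist NPW; 0% = agonist with vehicle and 100% = vehicle without agonist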
# Target sequence (P48145 whole entry, looked up): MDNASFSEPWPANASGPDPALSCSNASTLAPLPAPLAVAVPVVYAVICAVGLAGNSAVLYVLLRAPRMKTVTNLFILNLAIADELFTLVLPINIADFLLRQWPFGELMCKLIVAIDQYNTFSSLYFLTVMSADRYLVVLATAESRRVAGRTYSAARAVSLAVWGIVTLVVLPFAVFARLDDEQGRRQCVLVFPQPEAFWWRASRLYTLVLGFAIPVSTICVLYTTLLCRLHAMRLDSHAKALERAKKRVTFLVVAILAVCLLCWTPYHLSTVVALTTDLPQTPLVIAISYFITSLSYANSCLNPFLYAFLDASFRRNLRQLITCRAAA
# TAAR1 agonist – human TAAR1 agonism; Q96RJ0; CHO RD-HGA16 TAAR1, Fluo-8 calcium fluorescence; vehicle wells 0%, saturating PEA agonist 100%; activation, % at 3 µM; 0.99% of 360,000 active;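 active = activation above the mean activation of all test compounds in the run plus 3 SD, cut at about 38% in these data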
# Target sequence (Q96RJ0 whole entry, looked up): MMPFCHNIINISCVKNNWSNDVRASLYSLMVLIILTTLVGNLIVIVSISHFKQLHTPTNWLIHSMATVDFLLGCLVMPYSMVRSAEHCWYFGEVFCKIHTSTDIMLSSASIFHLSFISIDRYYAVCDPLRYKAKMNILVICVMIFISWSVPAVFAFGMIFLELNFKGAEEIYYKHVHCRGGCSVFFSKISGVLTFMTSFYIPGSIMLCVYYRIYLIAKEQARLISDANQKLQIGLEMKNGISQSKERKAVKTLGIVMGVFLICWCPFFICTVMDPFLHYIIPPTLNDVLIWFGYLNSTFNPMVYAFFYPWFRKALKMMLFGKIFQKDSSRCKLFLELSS
#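 Assay system: CHO-derived RD-HGA16 cells with stable Gα16 and human TAAR1; timing: 17-24 h seeding, 75 min 37 °C dye, 30 min RT; read-out: % activation from peak over basal fluorescence ratio, DMSO-to-PEA scaled; measured by: kinetic Fluo-8 calcium fluorescence; benchmarks: low control DMSO, high control PEA (EC100); doses: 3 µM single concentration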
# OX1R antag-1 – OX1R (human) antagonism | O43613 | inhibition, % at 6.6 µM | OX1R-expressing cells, FRET antagonist read-out | AID 485270 | 1.8% of 330,000 active; in the data active = inhibition mostly above about 38%, no sharp cut-off; inactive = mostly below about 40%;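 also: 0% = agonist challenge alone and 100% = reference antagonist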
# OX1R antag-2 – blocks the human orexin 1 receptor. O43613. CHO/OX1R cells, Fluo-8 calcium fluorescence, orexin A. inhibition, % at 5 µM. 0.43% of 330,000 active;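 active = inhibition above its plate's threshold, mean inhibition of all tested compounds on the plate plus 3 SD, cut at about 37% in these data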;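 also: 0% = orexin A challenge wells and 100% = SB-334867-A antagonist wells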
# TAAR1 antagonist – antagonists of human TAAR1. AID 624466. inhibition, % at 3 µM. 1.5% of 360,000 active. CHO RD-HGA16 TAAR1, Fluo-8 calcium fluorescence, antagonist. Q96RJ0;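 active = inhibition above a per-plate cutoff, the mean inhibition of test compounds on that plate plus 3 SD, cut at about 49% in these data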;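 also: 0% = DMSO plus EC80 beta-PEA response and 100% = DMSO alone without agonist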
#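 Assay system: CHO-derived RD-HGA16 cells stably expressing human TAAR1 plus Gα16. Timing: 140 s kinetic read after compound, 140 s after agonist. Technique: kinetic Fluo-8 calcium fluorescence measurement. Measure: % inhibition of agonist calcium response.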
# CHO parental Ca – counter-screen: ATP calcium response change in parental CHO cells; AID 463079; parental CHO-K1, ATP-induced calcium, Fluo-8 fluorescence; 0.63% of 330,000 active; inhibition, % at 5.6 µM;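 active = inhibition above that plate's mean sample inhibition plus 3 SD, cut at about 26% in these data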;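 also: 0% = ATP-challenged DMSO wells and 100% = DMSO wells without ATP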
#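 Test system: parental CHO cells; detection: calcium-sensitive Fluo-8 fluorescence; evaluation: percent inhibition of calcium signal; also added: ATP as calcium-mobilizing challenge; repeats: one well per compound; control set: ATP-challenged DMSO wells low, unchallenged DMSO wells high; compound: single nominal dose of 5.6 µM per compound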
# * hit, by the source's call; . = no result shown.
SMILES,GPR7 antagonist,TAAR1 agonist,OX1R antag-1,OX1R antag-2,TAAR1 antagonist,CHO parental Ca
O=C(CSc1cccc[n+]1[O-])Nc1ccc([N+](=O)[O-])cc1Cl,-6.5,-0.8,65.3*,-13.8,11.9,-5.8
CC(C)CCNC(=O)C1(C)CCN1Cc1ccc2ccccc2c1 (centres undefined),.,-1.6,.,.,-45.4,.
CCOC(=O)[C@@H]1[C@H]2COc3ccccc3[C@H]2N2C(=O)N(c3ccc(C(F)(F)F)cc3)C(=O)[C@]12C,-1.1,7.6,6.5,-16.0,2.9,46.0*
Cc1cccc(C)c1-n1nnnc1C(c1ccnc2ccccc12)N(CCN(C)C)Cc1ccccc1 (centres undefined),.,5.0,.,.,-9.8,.
Nc1ccc2c3c(cccc13)-c1ccccc1-2,.,81.7*,.,.,72.1*,.
COc1ccc(CCC(=O)Nc2ccc(Cl)c(S(=O)(=O)N3CCCC3)c2)cc1,20.6*,-0.1,25.8,35.5,3.7,52.6*
O=S(=O)(Nc1cccc(-c2cn3c(n2)SCC3)c1)c1ccccc1F,4.8,1.3,22.6,-9.7,-13.2,-5.1
O=C(C[C@@H]1C[C@@H]2c3cc(NS(=O)(=O)c4ccc(F)cc4)ccc3O[C@@H]2[C@H](CO)O1)N1CCc2ccccc2C1,.,21.9,.,.,14.5,.
Nc1nc(-c2cccnc2)nc2sc3c(c12)CCCC3,5.8,0.2,69.8*,-9.8,12.2,-9.3
O=C1NC(Cc2ccc(O)cc2)c2nc3ccc(F)cc3c(=O)n2-c2cc(Cl)ccc21 (centres undefined),.,9.1,.,.,28.2,.
Cc1nn2c(-c3ccccc3)nnc2c2ccccc12,-20.6,-0.6,64.1*,-12.9,6.5,-18.2
CCOC(=O)CSc1nc2sc(C)c(C)c2c(=O)[nH]1,-13.4,2.1,22.8,-10.9,1.1,-24.1
O=C(OCCN1C(=O)c2cccc3c(N4CCOCC4)ccc(c23)C1=O)c1ccc(Cl)cc1Cl,16.0,26.6,9.7,5.5,37.7,22.2
CN(Cc1nc2ccccc2c(=O)[nH]1)C(=O)c1cc(-c2ccc(Br)cc2)nc2ccccc12,.,3.4,.,.,50.1*,.
COc1ccc(OCC(O)CNCCOc2ccccc2OC)c(C(C)(C)C)c1 (centres undefined),21.8,50.4*,1.6,-12.3,12.0,-2.2
Cc1ccnc(NC(=O)c2ccc(OCc3c(C)noc3C)cc2)c1,.,0.7,.,.,-24.6,.
CN(C)C(=O)CSc1nnc(-c2ccco2)n1-c1ccccc1,.,-1.1,.,.,8.4,.
O=C(NCCc1ccccn1)c1c(-c2ccsc2)sc2ccccc12,.,4.7,47.6*,-21.6,-10.8,-31.6
Cc1ccc(OCc2nnc(SCc3nc4ccccc4[nH]3)n2Cc2ccco2)cc1,-2.2,9.9,61.8,36.3,35.8,32.4*
Cc1onc(-c2c(Cl)cccc2Cl)c1C(=O)N1CCCc2ccccc21,-10.9,-2.2,54.6*,33.4,-12.9,-23.2
CCOC(=O)N(C)c1c(CC)nc2c(OCc3ccccc3)cccn12,.,-1.6,.,.,-14.4,.
COc1cc(F)cc(-c2ccc3c(c2)c(C#Cc2ccsc2)c(-c2cc(OC)cc(OC)c2)n3C)c1,.,0.1,5.4,-19.9,-1.5,2.8
O=C(Nc1ccc2c(c1)OCCO2)C1c2ccccc2OCC(=O)N1CCCN1CCOCC1 (centres undefined),.,1.6,.,.,4.1,.
CCOn1c(=O)c[n+]([O-])c2ccccc21,-18.6,3.1,40.4,-8.0,-24.9,-6.9
S=C(Nc1ccc(Cl)cc1)NC1CCN(Cc2ccccc2)CC1,9.6,50.3*,2.8,-10.8,20.7,1.3
SMILES,GPR7 antagonist,TAAR1 agonist,OX1R antag-1,OX1R antag-2,TAAR1 antagonist,CHO parental Ca
COc1ccccc1N1CCN(C2CCCN(C(=O)CN3CCCCC3=O)C2)CC1 (centres undefined),-5.8,2.5,12.7,-4.9,-15.1,-6.8
Cc1ccc(S(=O)(=O)N2CCCC2CNC(=O)c2ccc(F)c(F)c2)cc1 (centres undefined),.,-0.6,69.8*,15.6,-18.0,-24.6
O=c1oc2ccc3ccccc3c2cc1-c1nnc(-c2ccccc2)o1,11.8,4.2,73.7*,-2.3,-1.6,-4.8
O=C(COC(=O)CN1C(=O)NC2(CCCC2)C1=O)Nc1ccc(C(F)(F)F)cc1[N+](=O)[O-],.,9.6,41.0*,-18.2,29.4,-5.5
N=c1c(C(=O)NC2CCCCC2)cc2c(=O)n3ccccc3nc2n1Cc1cccnc1,2.0,-4.8,32.2,-21.4,12.4,-8.4
Cc1ccc(NC(=O)[C@@H]2CCCN2S(=O)(=O)c2ccc(Cl)cc2)cc1,.,0.4,48.3*,16.5,-29.5,-9.5
O=[N+]([O-])c1cc(C(F)(F)F)ccc1N1CCN(CCO)CC1,0.5,4.1,6.4,5.3,17.8,-7.5
CCn1c(Cn2nnc(-c3ccccc3)n2)nnc1SCC(=O)Nc1cccc(C)c1C,7.5,1.8,76.7*,5.8,-22.1,-15.3
COC(=O)c1cc2c(c3c4cc(OC)ccc4n(S(C)(=O)=O)c13)C(=O)N(C)C2,.,1.1,.,.,8.4,.
COc1ccc2c(c1)Cc1sc(NC(=O)c3ccco3)nc1-2,14.7,5.2,65.0*,-5.6,-14.5,-18.3
COc1ccc(-c2cc(C(=O)Nc3ccc(F)cc3F)no2)cc1,-1.9,5.3,0.6,-27.0,-12.8,2.1
Cc1cc(F)ccc1S(=O)(=O)N1CCCOC1CNC(=O)C(=O)NCCc1ccco1 (centres undefined),.,2.1,.,.,-13.3,.
O=C(NN1C(=O)/C(=C\c2ccc(O)c([N+](=O)[O-])c2)SC1=S)c1ccccc1Cl,-4.4,1.4,63.9*,-18.5,-30.0,-7.0
CCN1C(=O)C(c2ccc(O)cc2)(c2ccc(O)cc2)c2ccccc21,-11.2,2.5,17.6,-1.4,17.1,-5.1
CNC(=O)/C(C#N)=c1\s/c(=C/C(=O)OC)c(=O)n1-c1ccccc1,-2.1,13.7,68.9*,-12.4,6.2,-1.8
O=C1c2ccccc2C(=O)N1CCC#Cc1ccc2cc(CCO)oc(=O)c2c1,.,20.1,9.1,11.5,72.0*,1.4
COC(=O)c1ccc2nc(C3CCCCC3)c(Cc3ccccc3OC)n2c1,.,-0.2,.,.,-3.6,.
CC1CN(C(=O)c2ccccc2C(=O)c2ncc[nH]2)CC(C)O1 (centres undefined),-6.4,39.8*,4.5,-8.4,-25.1,1.3
CCOc1ccc(CCNC(=O)CS(=O)Cc2nc(-c3ccccc3Cl)oc2C)cc1OCC (centres undefined),-11.8,-1.1,72.1*,17.6,-18.8,-25.5
O=C(Nc1cccc(Cl)c1)C1CCCN(S(=O)(=O)c2ccc(F)cc2)C1 (centres undefined),-4.3,5.2,41.7*,-4.9,39.2,-16.8
COc1ccccc1Nc1ncc(C(=O)N2CCC(C(N)=O)CC2)c2ccccc12,-15.1,10.2,13.2,-7.5,11.3,-5.9
C[C@@H]1CN(c2ccc(N3CCN(C(=O)OC(C)(C)C)C[C@@H]3C)cc2C#N)C[C@H](C)O1,.,1.7,.,.,-29.2,.
